ChEMBL document CHEMBL4145646, “Macrophilones from the Marine Hydroid Macrorhynchia philippina Can Inhibit ERK Cascade Signaling” (J Nat Prod, 2018)
Calls of active or inactive are those of the source. No cut-off for these calls is given here.

Assays:
[1] = biological target: Serine/threonine-protein kinase B-raf (Homo sapiens) (UniProt P15056); assay: Inhibition of B-Raf (unknown origin) at 10 uM using inactive MEK as substrate pretreated for 20 mins followed by substrate addition and measured after 30 mins in presence of [gamma32P]ATP by autoradiography
[2] = biological target: RAF proto-oncogene serine/threonine-protein kinase (Homo sapiens) (UniProt P04049); assay: Inhibition of C-Raf (unknown origin) at 10 uM using inactive MEK as substrate pretreated for 20 mins followed by substrate addition and measured after 30 mins in presence of [gamma32P]ATP by autoradiography
[3] = biological target: Dual specificity mitogen-activated protein kinase kinase 1 (Homo sapiens) (UniProt Q02750); assay: Inhibition of wild-type MEK1 (unknown origin) at 10 uM using inactive ERK2 as substrate pretreated for 20 mins followed by substrate addition and measured after 30 mins in presence of [gamma32P]ATP by autoradiography
[4] = species on record: Homo sapiens; assay: Inhibition of ERK (unknown origin)
[5] = biological target: T1, Dual specificity mitogen-activated protein kinase kinase; MEK1/2 (Homo sapiens) (UniProt P36507+Q02750); assay: Increase in MEK phosphorylation in human COLO205 cells harboring B-Raf V600E mutant at 1 uM after 18 hrs by Western blot analysis; type: cell-based
How it was run: (§1)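 Colo205 cells grown at 37 °C, 5% CO2 in RPMI-1640 with 10% FBS and 2 mM L-glutamine. Compounds added in DMSO (final 0.1% v/v), vehicle-only controls. Cells washed twice in ice-cold PBS, lysed in RIPA buffer (pH 8.0, with protease and phosphatase inhibitors). Lysates clarified, equalized for protein, then immunoblotted for B-Raf, C-Raf, ERK2, MEK1, pS217/221-MEK and pT202/Y204-ERK.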

[6] = test system: COLO 205; assay: Down regulation of total ERK level in human COLO205 cells harboring B-Raf V600E mutant at 1 to 10 uM measured after 18 hrs by Western blot analysis; type: functional, cell-based; how it was run: as §1
[7] = test system: COLO 205; assay: Effect on total MEK level in human COLO205 cells harboring B-Raf V600E mutant at 1 to 10measured after 18 hrs by Western blot analysis; type: functional, cell-based; how it was run: as §1
[8] = biological target: T1, Dual specificity mitogen-activated protein kinase kinase; MEK1/2 (Homo sapiens); assay: Inhibition of MEK phosphorylation in human COLO205 cells harboring B-Raf V600E mutant at 1 to 10 uM after 18 hrs by Western blot analysis; type: cell-based; how it was run: as §1
[9] = test system: COLO 205; assay: Effect on total C-Raf level in human COLO205 cells harboring B-Raf V600E mutant at 1 to 10measured after 18 hrs by Western blot analysis; type: functional, cell-based; how it was run: as §1
[10] = test system: COLO 205; assay: Effect on total B-Raf level in human COLO205 cells harboring B-Raf V600E mutant at 1 to 10measured after 18 hrs by Western blot analysis; type: functional, cell-based; how it was run: as §1
[11] = test system: COLO 205; assay: Effect on total ERK level in human COLO205 cells harboring B-Raf V600E mutant at 1 to 10measured after 18 hrs by Western blot analysis; type: functional, cell-based; how it was run: as §1
[12] = test system: Malme-3M; assay: Growth inhibition of human MALME-3M cells harboring B-Raf V600E mutant after 48 hrs by sulforhodamine B assay; type: functional, cell-based
How it was run: (§2)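 Tested in the NCI-60 human tumor cell line screen as DMSO solutions. Results analyzed with CellMiner bioinformatics tools.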

[13] = test system: COLO 205; assay: Growth inhibition of human COLO205 cells harboring B-Raf V600E mutant after 48 hrs by sulforhodamine B assay; type: functional, cell-based; how it was run: as §2
[14] = test system: SK-MEL-5; assay: Growth inhibition of human SK-MEL-5 cells harboring B-Raf V600E mutant after 48 hrs by sulforhodamine B assay; type: functional, cell-based; how it was run: as §2
[15] = test system: MDA-MB-435; assay: Growth inhibition of human MDA-MB-435 cells harboring B-Raf V600E mutant after 48 hrs by sulforhodamine B assay; type: functional, cell-based; how it was run: as §2
[16] = test system: Serine/threonine-protein kinase B-raf (Homo sapiens), P15056 [V600E]; assay: Increase in ERK phosphorylation in human COLO205 cells harboring B-Raf V600E mutant at 1 uM after 18 hrs by Western blot analysis; type: cell-based; how it was run: as §1
Sequence of Serine/threonine-protein kinase B-raf (Homo sapiens), P15056 [V600E] (P15056 whole entry V600E): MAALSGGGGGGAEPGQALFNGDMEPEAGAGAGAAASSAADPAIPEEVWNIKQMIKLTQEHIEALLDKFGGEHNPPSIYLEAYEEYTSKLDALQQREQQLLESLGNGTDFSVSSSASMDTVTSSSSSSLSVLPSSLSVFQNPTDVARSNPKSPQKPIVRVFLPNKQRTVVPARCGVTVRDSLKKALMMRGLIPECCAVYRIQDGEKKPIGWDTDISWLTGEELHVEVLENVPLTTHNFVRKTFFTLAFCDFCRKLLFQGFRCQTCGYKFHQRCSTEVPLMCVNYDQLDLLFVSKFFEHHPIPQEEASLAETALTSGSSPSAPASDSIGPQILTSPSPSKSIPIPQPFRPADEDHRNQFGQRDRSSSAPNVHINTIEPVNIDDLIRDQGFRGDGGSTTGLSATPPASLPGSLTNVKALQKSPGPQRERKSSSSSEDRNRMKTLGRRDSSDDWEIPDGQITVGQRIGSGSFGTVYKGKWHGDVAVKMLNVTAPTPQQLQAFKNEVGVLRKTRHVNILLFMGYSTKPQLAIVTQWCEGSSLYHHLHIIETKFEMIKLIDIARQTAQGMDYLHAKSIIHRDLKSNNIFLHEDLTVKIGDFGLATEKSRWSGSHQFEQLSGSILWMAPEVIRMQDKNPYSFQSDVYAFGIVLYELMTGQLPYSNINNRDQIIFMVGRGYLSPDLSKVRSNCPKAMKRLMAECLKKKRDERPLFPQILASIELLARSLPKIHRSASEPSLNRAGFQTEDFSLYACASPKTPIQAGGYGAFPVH

Sequence of Dual specificity mitogen-activated protein kinase kinase 1 (Homo sapiens) (Q02750 whole entry): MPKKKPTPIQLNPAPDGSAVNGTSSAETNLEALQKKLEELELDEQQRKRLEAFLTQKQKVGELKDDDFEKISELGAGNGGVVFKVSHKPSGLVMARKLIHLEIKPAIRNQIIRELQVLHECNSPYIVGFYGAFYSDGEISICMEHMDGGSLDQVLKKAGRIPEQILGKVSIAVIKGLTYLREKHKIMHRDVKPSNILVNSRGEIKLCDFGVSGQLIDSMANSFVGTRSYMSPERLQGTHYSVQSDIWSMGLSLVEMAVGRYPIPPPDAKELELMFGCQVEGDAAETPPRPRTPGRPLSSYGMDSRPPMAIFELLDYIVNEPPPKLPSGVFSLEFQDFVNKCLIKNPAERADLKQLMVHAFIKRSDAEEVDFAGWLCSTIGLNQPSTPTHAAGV
T1 sequence (P36507 whole entry, looked up): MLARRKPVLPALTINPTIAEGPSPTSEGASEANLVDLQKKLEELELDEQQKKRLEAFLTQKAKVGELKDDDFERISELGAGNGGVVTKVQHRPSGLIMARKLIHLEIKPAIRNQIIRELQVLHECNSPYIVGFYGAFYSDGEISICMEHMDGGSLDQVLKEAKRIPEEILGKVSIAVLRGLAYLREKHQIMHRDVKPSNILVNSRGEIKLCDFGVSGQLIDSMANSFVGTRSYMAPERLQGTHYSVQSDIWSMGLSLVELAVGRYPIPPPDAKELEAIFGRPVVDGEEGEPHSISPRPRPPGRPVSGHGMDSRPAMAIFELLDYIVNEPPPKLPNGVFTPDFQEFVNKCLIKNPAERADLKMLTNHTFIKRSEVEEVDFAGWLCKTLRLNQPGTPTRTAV
T1 sequence (Q02750 whole entry, looked up): as the sequence (Q02750 whole entry) above
Sequence of Serine/threonine-protein kinase B-raf (Homo sapiens) (P15056 whole entry): as the sequence (P15056 whole entry V600E) above, with E600V counted along it
Sequence of RAF proto-oncogene serine/threonine-protein kinase (Homo sapiens) (P04049 whole entry): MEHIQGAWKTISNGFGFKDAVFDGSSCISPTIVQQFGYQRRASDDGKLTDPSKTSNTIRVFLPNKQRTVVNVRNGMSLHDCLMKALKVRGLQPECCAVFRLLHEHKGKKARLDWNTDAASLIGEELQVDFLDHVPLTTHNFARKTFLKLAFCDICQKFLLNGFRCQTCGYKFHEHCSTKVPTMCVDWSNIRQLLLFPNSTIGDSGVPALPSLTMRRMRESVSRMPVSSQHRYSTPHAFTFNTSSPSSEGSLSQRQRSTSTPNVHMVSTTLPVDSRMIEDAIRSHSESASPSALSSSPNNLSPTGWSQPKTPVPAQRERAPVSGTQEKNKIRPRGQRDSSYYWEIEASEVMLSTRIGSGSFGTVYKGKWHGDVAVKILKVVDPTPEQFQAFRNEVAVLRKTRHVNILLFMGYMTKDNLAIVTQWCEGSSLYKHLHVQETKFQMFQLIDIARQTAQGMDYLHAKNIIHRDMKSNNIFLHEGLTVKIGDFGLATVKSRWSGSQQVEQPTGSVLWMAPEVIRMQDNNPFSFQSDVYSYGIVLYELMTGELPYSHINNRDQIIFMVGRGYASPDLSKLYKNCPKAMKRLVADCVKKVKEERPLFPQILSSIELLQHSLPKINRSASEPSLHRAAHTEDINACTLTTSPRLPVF

Structure (SMILES) | inhibition [1] | inhibition [2] | inhibition [3] | inhibition [4] | Activity [5] | Activity [6] | Activity [7] | inhibition [8] | Activity [9] | Activity [10] | Activity [11] | growth inhibition (GI) [12] | growth inhibition (GI) [13] | growth inhibition (GI) [14] | growth inhibition (GI) [15] | Activity [16]
N=C1C2=C(NCC[S+]2[O-])C(=O)c2[nH]cc(CO)c21 (stereo unspecified) | inactive | inactive | inactive | inactive | Active | inactive | – | – | – | – | – | – | – | – | – | –
CN(C)CCOc1ccc(-c2nc(-c3ccc4c(c3)CC/C4=N/O)c(-c3ccncc3)[nH]2)cc1 | – | – | – | – | – | – | inactive | Active | inactive | inactive | inactive | – | – | – | – | –
CSC1=C(N)C(=O)c2[nH]cc(CO)c2C1=N | inactive | inactive | inactive | inactive | – | inactive | – | – | – | – | – | Active | Active | Active | Active | –
N=C1C2=C(NCCS2)C(=O)c2[nH]cc(CO)c21 | inactive | inactive | inactive | inactive | Active | inactive | – | – | – | – | – | Active | Active | Active | Active | Active
